We go through 5 molecules from ChEMBL document CHEMBL3616444, “Design, synthesis and pharmacological evaluation of pyrimidobenzothiazole-3-carboxylate derivatives as selective L-type calcium channel blockers” (Bioorg Med Chem, 2015).

Data set [1] has as its system Rattus norvegicus. Put plainly: Antihypertensive activity in Norwegian albino rat model of DOCA-salt-induced hypertension assessed as inhibition of systolic blood pressure at 10 mg/kg, po after 8 hrs by non-invasive tail cuff method relative to control. It is filed as functional. The essentials: (§1)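 DOCA-salt hypertensive rats; systolic pressure by tail cuff after 10 mg/kg, recorded hourly from 0 to 10 h; percent inhibition computed. Data as mean ± SEM, repeated-measures ANOVA.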

The subject of data set [2] is Rattus norvegicus. Nature of the data set: Antihypertensive activity in Norwegian albino rat assessed as inhibition of systolic blood pressure at 10 mg/kg, po after 0.3 hrs by invasive carotid artery cannulation method relative to control. Format: functional.
Data set [3] has as its system Rattus norvegicus. Nature of the data set: Antihypertensive activity in Norwegian albino rat model of DOCA-salt-induced hypertension assessed as inhibition of systolic blood pressure at 10 mg/kg, po after 6 hrs by non-invasive tail cuff method relative to control. Format: functional. The essentials:
as §1

In data set [4] the test system is Rattus norvegicus. Nature of the data set: Antihypertensive activity in Norwegian albino rat assessed as inhibition of systolic blood pressure at 10 mg/kg, po after 0.15 hrs by invasive carotid artery cannulation method relative to control. It is filed as functional.
The test system of data set [5] is Rattus norvegicus. Nature of the data set: Antihypertensive activity in Norwegian albino rat assessed as inhibition of systolic blood pressure at 10 mg/kg, po after 1 hr by invasive carotid artery cannulation method relative to control. It is filed as functional.
Data set [6] concerns Rattus norvegicus. Nature of the data set: Antihypertensive activity in Norwegian albino rat assessed as inhibition of systolic blood pressure at 10 mg/kg, po after 3 hrs by invasive carotid artery cannulation method relative to control. It is filed as functional.
Data set [7] deals with Rattus norvegicus. Nature of the data set: Antihypertensive activity in Norwegian albino rat model of DOCA-salt-induced hypertension assessed as inhibition of systolic blood pressure at 10 mg/kg, po after 3 hrs by non-invasive tail cuff method relative to control. Format: functional. The method in brief: as §1
Data set [8] relates to Rattus norvegicus. Nature of the data set: Antihypertensive activity in Norwegian albino rat model of DOCA-salt-induced hypertension assessed as inhibition of systolic blood pressure at 10 mg/kg, po after 2 hrs by non-invasive tail cuff method relative to control. It is filed as functional. The method in brief:
as §1

In data set [9] the test system is Rattus norvegicus. Put plainly: Antihypertensive activity in Norwegian albino rat model of DOCA-salt-induced hypertension assessed as inhibition of systolic blood pressure at 10 mg/kg, po after 10 hrs by non-invasive tail cuff method relative to control. It is filed as functional. The method in brief: as §1
For data set [10], the system named is Rattus norvegicus. Nature of the data set: Antihypertensive activity in Norwegian albino rat model of DOCA-salt-induced hypertension assessed as inhibition of systolic blood pressure at 10 mg/kg, po after 9 hrs by non-invasive tail cuff method relative to control. Format: functional. The method in brief: as §1
Data set [11] relates to Rattus norvegicus. Nature of the data set: Antihypertensive activity in Norwegian albino rat model of DOCA-salt-induced hypertension assessed as inhibition of systolic blood pressure at 10 mg/kg, po after 5 hrs by non-invasive tail cuff method relative to control. Format: functional. The method in brief:
as §1

Data set [12] relates to Rattus norvegicus. Nature of the data set: Gastrointestinal toxicity in Norwegian rat assessed as ulcerative index at 50 mg/kg, po after 17 hrs. The following applies: in vivo. It is filed as organism-based.
Data set [13] relates to Rattus norvegicus. Put plainly: Antihypertensive activity in Norwegian albino rat model of DOCA-salt-induced hypertension assessed as inhibition of systolic blood pressure at 10 mg/kg, po after 4 hrs by non-invasive tail cuff method relative to control. Format: functional. The method in brief: as §1
The test system of data set [14] is Rattus norvegicus. Nature of the data set: Antihypertensive activity in Norwegian albino rat assessed as inhibition of systolic blood pressure at 10 mg/kg, po after 2 hrs by invasive carotid artery cannulation method relative to control. Format: functional.
Data set [15] deals with Myosin light chain kinase, smooth muscle (Homo sapiens, UniProt Q15746). Nature of the data set: Inhibition of MLCK (unknown origin) incubated for 15 mins using [gamma-32P]-ATP by scintillation counting method. The method in brief: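 Active MLCK thawed on ice with kinase assay and dilution buffers and substrate; reaction with γ-32P-ATP incubated 15 min at 30 °C in a water bath, spotted on phosphocellulose P81 paper, washed three times ~10 min in 1% phosphoric acid. Radioactivity by scintillation counting, blank-corrected cpm converted to specific activity (nmol/min/mg); IC50 from log plots, at least five determinations per concentration.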

Data set [16] relates to Rattus norvegicus. Nature of the data set: Antihypertensive activity in Norwegian albino rat model of DOCA-salt-induced hypertension assessed as inhibition of systolic blood pressure at 10 mg/kg, po after 7 hrs by non-invasive tail cuff method relative to control. Format: functional. The essentials:
as §1

A further data set in a line: physchem. The following applies: buffer, pH 7.4.
Data set [17] has as its system Rattus norvegicus. Nature of the data set: Antihypertensive activity in Norwegian albino rat model of DOCA-salt-induced hypertension assessed as inhibition of systolic blood pressure at 10 mg/kg, po after 1 hr by non-invasive tail cuff method relative to control. It is filed as functional. The essentials:
as §1

In data set [18] the test system is Rattus norvegicus. Nature of the data set: Antihypertensive activity in Norwegian albino rat assessed as inhibition of systolic blood pressure at 10 mg/kg, po after 4 hrs by invasive carotid artery cannulation method relative to control. It is filed as functional.
Data set [19] is described as follows: Inhibition of porcine kidney ACE assessed as reduction in hippuryl-histidyl-leucine hydrolysis to hippuric acid release incubated for 30 mins high-throughput colorimetric method. Details: species or system Sus scrofa. The method in brief:
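Porcine kidney ACE in 1 M sodium borate buffer pH 8.2 with 0.3 M NaCl and 5 mM HHL substrate (stock); 37 °C for 30 min, stopped with 1 M HCl. Released hippuric acid complexed with pyridine and benzene sulfonyl chloride, cooled on ice, yellow colour read at 410 nm; IC50 from log plots, at least five determinations per concentration.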

The subject of data set [20] is Rattus norvegicus. Put plainly: Antihypertensive activity in Norwegian albino rat assessed as inhibition of diastolic blood pressure at 10 mg/kg, po after 0.3 hrs by invasive carotid artery cannulation method relative to control.
Data set [21] concerns Rattus norvegicus. Nature of the data set: Antihypertensive activity in Norwegian albino rat assessed as inhibition of diastolic blood pressure at 10 mg/kg, po after 3 hrs by invasive carotid artery cannulation method relative to control.
Data set [22] relates to Rattus norvegicus. Nature of the data set: Antihypertensive activity in Norwegian albino rat assessed as inhibition of diastolic blood pressure at 10 mg/kg, po after 2 hrs by invasive carotid artery cannulation method relative to control.
For data set [23], the system named is Rattus norvegicus. Put plainly: Antihypertensive activity in Norwegian albino rat assessed as inhibition of diastolic blood pressure at 10 mg/kg, po after 0.15 hrs by invasive carotid artery cannulation method relative to control.
Data set [24] has as its system Rattus norvegicus. Nature of the data set: Antihypertensive activity in Norwegian albino rat assessed as inhibition of diastolic blood pressure at 10 mg/kg, po after 4 hrs by invasive carotid artery cannulation method relative to control.
In data set [25] the test system is Rattus norvegicus. Put plainly: Antihypertensive activity in Norwegian albino rat assessed as inhibition of diastolic blood pressure at 10 mg/kg, po after 1 hr by invasive carotid artery cannulation method relative to control.

Myosin light chain kinase, smooth muscle, sequence (Q15746 whole entry): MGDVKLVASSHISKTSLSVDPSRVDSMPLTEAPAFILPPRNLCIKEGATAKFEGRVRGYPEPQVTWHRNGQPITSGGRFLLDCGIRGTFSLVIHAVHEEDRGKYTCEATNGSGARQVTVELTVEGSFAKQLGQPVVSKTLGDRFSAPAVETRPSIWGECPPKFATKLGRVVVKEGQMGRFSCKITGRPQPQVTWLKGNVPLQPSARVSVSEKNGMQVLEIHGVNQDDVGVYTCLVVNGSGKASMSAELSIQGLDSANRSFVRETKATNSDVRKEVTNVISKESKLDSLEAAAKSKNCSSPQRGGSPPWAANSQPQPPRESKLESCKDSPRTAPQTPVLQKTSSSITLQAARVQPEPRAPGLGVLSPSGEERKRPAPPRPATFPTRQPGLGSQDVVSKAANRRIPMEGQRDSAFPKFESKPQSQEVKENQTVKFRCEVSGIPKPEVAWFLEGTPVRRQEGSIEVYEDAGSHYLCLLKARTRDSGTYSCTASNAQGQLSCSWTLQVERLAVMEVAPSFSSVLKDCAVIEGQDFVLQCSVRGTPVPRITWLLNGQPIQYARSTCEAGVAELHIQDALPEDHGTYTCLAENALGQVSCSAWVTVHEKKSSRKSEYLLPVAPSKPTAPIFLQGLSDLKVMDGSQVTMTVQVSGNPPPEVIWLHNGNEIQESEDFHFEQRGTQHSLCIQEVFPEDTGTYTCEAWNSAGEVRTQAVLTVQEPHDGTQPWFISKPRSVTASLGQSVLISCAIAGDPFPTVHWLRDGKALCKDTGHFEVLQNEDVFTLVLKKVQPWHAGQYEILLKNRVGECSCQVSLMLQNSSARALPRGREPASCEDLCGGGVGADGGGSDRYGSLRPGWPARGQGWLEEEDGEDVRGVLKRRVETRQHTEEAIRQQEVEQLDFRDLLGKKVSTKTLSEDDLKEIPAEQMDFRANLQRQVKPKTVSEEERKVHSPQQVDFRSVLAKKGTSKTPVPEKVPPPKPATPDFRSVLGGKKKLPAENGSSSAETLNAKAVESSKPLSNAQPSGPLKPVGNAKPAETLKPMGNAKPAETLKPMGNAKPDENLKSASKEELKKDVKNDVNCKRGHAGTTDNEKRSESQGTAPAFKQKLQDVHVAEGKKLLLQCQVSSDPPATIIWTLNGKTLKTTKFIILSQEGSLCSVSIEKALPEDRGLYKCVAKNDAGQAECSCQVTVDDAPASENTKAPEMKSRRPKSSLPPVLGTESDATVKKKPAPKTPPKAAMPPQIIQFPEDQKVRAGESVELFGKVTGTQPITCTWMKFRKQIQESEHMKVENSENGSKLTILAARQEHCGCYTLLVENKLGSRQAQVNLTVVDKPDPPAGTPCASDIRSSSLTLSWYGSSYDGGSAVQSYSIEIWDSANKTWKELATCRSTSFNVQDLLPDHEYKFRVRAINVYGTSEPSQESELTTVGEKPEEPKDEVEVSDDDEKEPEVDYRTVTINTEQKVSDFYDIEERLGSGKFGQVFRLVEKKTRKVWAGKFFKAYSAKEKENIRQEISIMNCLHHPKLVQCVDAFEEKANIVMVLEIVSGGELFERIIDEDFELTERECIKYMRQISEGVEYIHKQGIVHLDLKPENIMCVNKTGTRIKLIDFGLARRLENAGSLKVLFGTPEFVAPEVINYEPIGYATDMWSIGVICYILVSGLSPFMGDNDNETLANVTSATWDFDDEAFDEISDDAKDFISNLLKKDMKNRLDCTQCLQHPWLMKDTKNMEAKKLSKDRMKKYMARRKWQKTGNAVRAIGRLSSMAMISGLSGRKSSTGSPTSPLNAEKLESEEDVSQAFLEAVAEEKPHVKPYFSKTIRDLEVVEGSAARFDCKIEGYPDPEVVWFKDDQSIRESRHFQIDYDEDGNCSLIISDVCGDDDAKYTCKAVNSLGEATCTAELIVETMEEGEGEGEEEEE

Broadly, the inhibition in vivo is the drop in the measured response relative to a control, in per cent. A word on the logD: it is the decadic logarithm of the distribution of all forms, ionised or not, between an organic phase and buffer at a given pH. Take `COC(=O)C1=C(C)N=C2Sc3ccccc3N2C1c1ccc(Cl)cc1` (stereo not drawn): the inhibition in vivo at 10 mg/kg came to 33.6% in the data set on Rattus norvegicus [1]; 4.42% with Rattus norvegicus [2]; 28.8% in the data set on Rattus norvegicus [3]; 2.21% with Rattus norvegicus [4]; 15.9% in the data set on Rattus norvegicus [5]; 31% in the data set on Rattus norvegicus [6]. The inhibition in vivo at 10 mg/kg came to 14.6% in the data set with Rattus norvegicus [7]; 11.5% in the data set on Rattus norvegicus [8]; 40.3% in the data set with Rattus norvegicus [9]; 38% in the data set with Rattus norvegicus [10]; 28.8% in the data set on Rattus norvegicus [11]; 24.8% with Rattus norvegicus [13]. Also, the inhibition in vivo at 10 mg/kg turned out to be 24.8% with Rattus norvegicus [14], 31.4% in the data set with Rattus norvegicus [16], 2.65% in the data set with Rattus norvegicus [17] and 49.6% in the data set with Rattus norvegicus [18]. In the data set on Rattus norvegicus [12], the UI is reported as 0.36. Further, the IC50 was 9.1 µM in [15] (read-out: IC50), 11000 µM in data set [15] (read-out: pIC50 (converted)) and greater than 100 µM in [19]. The logD in the data set “physchem” amounted to 5.44.
With `COC(=O)C1=C(C)N=C2Sc3ccccc3N2C1c1ccc(OC)cc1` (stereo not drawn), the inhibition in vivo at 10 mg/kg came out at 35.6% in the data set with Rattus norvegicus [1]; 7.08% with Rattus norvegicus [2]; 25.3% with Rattus norvegicus [3]; 4.42% in the data set on Rattus norvegicus [4]; 15.9% in the data set on Rattus norvegicus [5]; 31% with Rattus norvegicus [6]. Further, the inhibition in vivo at 10 mg/kg came out at 13.3% in the data set with Rattus norvegicus [7]; 1.78% with Rattus norvegicus [8]; 48.9% in the data set with Rattus norvegicus [9]; 40% with Rattus norvegicus [10]; 24.4% in the data set with Rattus norvegicus [11]; 20% with Rattus norvegicus [13]. Besides, the inhibition in vivo at 10 mg/kg is 27% in the data set with Rattus norvegicus [14], 31.1% with Rattus norvegicus [16], 1.33% with Rattus norvegicus [17] and 42.5% with Rattus norvegicus [18]. In addition, the UI with Rattus norvegicus [12] is reported as 0.54. Moreover, the IC50 in data set [15] (read-out: IC50) was 2.14 µM; in data set [15] (read-out: pIC50 (converted)), 46700 µM; in data set [19], greater than 100 µM. In addition, the logD in the data set “physchem” amounted to 4.64.
As to `COC(=O)C1=C(C)N=C2Sc3ccccc3N2C1c1ccc([N+](=O)[O-])cc1` (stereo not drawn), the inhibition in vivo at 10 mg/kg with Rattus norvegicus [1] was determined as 42.5%; in the data set with Rattus norvegicus [2] it was 4.42%; with Rattus norvegicus [3], 38%; in the data set on Rattus norvegicus [4], 2.21%; in the data set with Rattus norvegicus [5], 15.9%; in the data set with Rattus norvegicus [6], 31%. The inhibition in vivo at 10 mg/kg turned out to be 13.7% with Rattus norvegicus [7]; 4.87% with Rattus norvegicus [8]; 46.9% with Rattus norvegicus [9]; 46.9% in the data set with Rattus norvegicus [10]; 27% with Rattus norvegicus [11]; 24.8% in the data set on Rattus norvegicus [13]. Besides, the inhibition in vivo at 10 mg/kg in the data set on Rattus norvegicus [14] was determined as 24.8%; in the data set with Rattus norvegicus [16], 40.3%; in the data set on Rattus norvegicus [17], 0%; in the data set with Rattus norvegicus [18] it was 48.7%. Further, the UI with Rattus norvegicus [12] was determined as 0.2. The figures for the IC50 in [15] (read-out: IC50), in data set [15] (read-out: pIC50 (converted)) and in [19] were 2.04 µM, 49000 µM and greater than 100 µM, respectively. The molecule further came in with a logD in the data set “physchem” of 4.49.
With `COC(=O)C1=C(C)N=C2Sc3ccccc3N2C1c1ccc(O)c(OC)c1` (stereo not drawn), the inhibition in vivo at 10 mg/kg in the data set with Rattus norvegicus [1] was 37.8%; in the data set on Rattus norvegicus [2], 7.08%; with Rattus norvegicus [3] it was 32.4%; in the data set with Rattus norvegicus [4], 4.42%; in the data set with Rattus norvegicus [5], 15.9%; with Rattus norvegicus [6], 31%. In addition, the inhibition in vivo at 10 mg/kg in the data set on Rattus norvegicus [7] was found to be 13.1%; in the data set on Rattus norvegicus [8], 5.41%; in the data set on Rattus norvegicus [9], 41%; in the data set with Rattus norvegicus [10], 40.1%; in the data set with Rattus norvegicus [11] it was 27.5%; in the data set with Rattus norvegicus [13], 19.8%. The inhibition in vivo at 10 mg/kg in the data set with Rattus norvegicus [14] came to 27%; in the data set on Rattus norvegicus [16] it was 36.5%; in the data set with Rattus norvegicus [17], 0.9%; in the data set on Rattus norvegicus [18] it was 42.5%. In addition, the UI in the data set with Rattus norvegicus [12] was 0.2. Moreover, the values for the IC50 in data set [15] (read-out: IC50), in data set [15] (read-out: pIC50 (converted)) and in data set [19] were 3.67 µM, 27200 µM and greater than 100 µM, respectively. In the data set “physchem”, the logD was determined as 3.89.
`COC(=O)C1=C(C)NC(C)=C(C(=O)OC)C1c1ccccc1[N+](=O)[O-]` [NIFEDIPINE]: the inhibition in vivo at 10 mg/kg with Rattus norvegicus [20] worked out at 13.8%; in the data set with Rattus norvegicus [1] it was 47.6%; with Rattus norvegicus [3], 32.9%; in the data set on Rattus norvegicus [21], 37.3%; in the data set with Rattus norvegicus [7], 14.2%; with Rattus norvegicus [22], 26.7%. The inhibition in vivo at 10 mg/kg with Rattus norvegicus [8] came out at 10.7%; in the data set with Rattus norvegicus [23], 6.22%; in the data set on Rattus norvegicus [9] it was 54.2%; in the data set on Rattus norvegicus [10] it was 52%; in the data set with Rattus norvegicus [11], 23.1%; with Rattus norvegicus [13], 19.1%. The inhibition in vivo at 10 mg/kg with Rattus norvegicus [16] was 41.8%; in the data set with Rattus norvegicus [17], 4.89%; in the data set with Rattus norvegicus [24] it was 53.8%; in the data set with Rattus norvegicus [25], 16%. Besides, in the data set on Rattus norvegicus [12], the UI came to 0.54. The IC50 in data set [15] (read-out: IC50) worked out at 2.02 µM; in [19] it was 2.34 µM.
